From PubChem
Rows were chosen to be rich in hits. Some 3.5% of all compounds tested hit in one or more screens of this group.
MrgX1 allo act = allosterically activates human MrgX1 receptor signaling | MrgX1-HEK293, Fluo-4 calcium flux, FDSS; active compounds read high | 0.63% of 310,000 active | B-score at 10 µM | Q96LB2;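 active means plate-corrected calcium response at least 3 library SD above typical, normal starting fluorescence, not activating the receptor alone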;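 further: compound read alongside a low EC10 to EC30 dose of BAM8-22 agonist; peak minus trough fluorescence over baseline measured at the second addition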
Target sequence (Q96LB2 whole entry, looked up): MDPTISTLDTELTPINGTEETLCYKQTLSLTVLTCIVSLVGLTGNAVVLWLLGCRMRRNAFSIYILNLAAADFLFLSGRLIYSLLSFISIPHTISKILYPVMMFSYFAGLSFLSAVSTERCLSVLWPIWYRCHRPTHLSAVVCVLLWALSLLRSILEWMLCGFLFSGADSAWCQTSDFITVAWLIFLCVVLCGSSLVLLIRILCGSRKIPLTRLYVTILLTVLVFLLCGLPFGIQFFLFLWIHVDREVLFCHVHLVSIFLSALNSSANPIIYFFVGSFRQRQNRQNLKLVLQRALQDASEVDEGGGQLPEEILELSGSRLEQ
MrgX1 antag = blocks BAM8-22 activation of human MrgX1 receptor | MRGX1-HEK293 calcium flux, Fluo-4, BAM8-22 antagonism; active compounds read low | B-score at 10 µM | 1.3% of 310,000 active | AID 588676;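 active means calcium-response B-score plate-corrected more than 3 library SD below zero, starting fluorescence within 5 deviations, no agonist response on first addition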;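 further: peak minus trough fluorescence over baseline after final BAM8-22 challenge near maximal dose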
RGS4 block = inhibitors of human RGS4 | HEK293 M3R/RGS4 inducible, Fluo-4 calcium flux; active compounds read high; triggered by carbachol at its EC20 | B-score at 10 µM | 0.45% of 310,000 active | AID 463165;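 active means B-score, a plate-corrected calcium signal, over three deviations above library mean, with baseline fluorescence within five deviations of library mean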;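 further: RGS4 expression induced by doxycycline in cells with stable M3 receptor; B-score is computed from the integrated fluorescence ratio over baseline after carbachol; higher B-score means a larger calcium signal and so more RGS4 inhibition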
Target sequence (P49798 whole entry, looked up): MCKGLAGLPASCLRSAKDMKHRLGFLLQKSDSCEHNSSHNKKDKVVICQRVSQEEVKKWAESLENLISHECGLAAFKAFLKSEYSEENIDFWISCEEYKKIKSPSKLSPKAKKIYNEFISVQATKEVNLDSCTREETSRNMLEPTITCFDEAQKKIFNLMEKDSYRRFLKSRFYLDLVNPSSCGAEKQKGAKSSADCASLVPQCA
RGS4 act = potentiators or activators of RGS4 | HEK293 M3R/inducible RGS4, carbachol calcium flux Fluo4; active compounds read low | AID 463111 | B-score at 10 µM | 0.92% of 310,000 active;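 active means B-score of the integrated calcium signal more than 4 SD below the library mean, with starting fluorescence not abnormally high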;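 further: negative B-score means reduced calcium response which marks RGS4 activation or potentiation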
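Material: Inducible-RGS4 HEK293 cells carrying M3 receptor; also added: carbachol at ECmax as muscarinic agonist stimulus; incubation: compound preincubation 20 min at room temperature before agonist; signal: Fluo4-AM (2 µM) calcium-flux fluorescence, kinetic read; measure: integrated calcium ratio converted to B score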
MrgX1 agonist = human MrgX1 receptor agonism, primary screen. AID 588627. 0.44% of 310,000 active. MrgX1-HEK293 cells, Fluo-4 calcium fluorescence, agonist mode; active compounds read high. B-score at 10 µM;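 active means calcium response B-score plate-corrected fluorescence ratio at least 3 library SD, with starting fluorescence B-score inside 5 SD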
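Test system: HEK293 cells stably expressing human MrgX1 receptor; Input: fifteen thousand cells per well; Dosing: compound delivered in addition one of three; Schedule: overnight seeding, then 1 h dark dye loading; Technique: Fluo-4 NW calcium fluorescence; Measure: B-scored fluorescence response ratio; Controls: positive and negative controls per plate.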
* = called active by the depositor.

`CN1CCN(CCOc2ccc(-c3ccccc3)cc2)CC1` gave MrgX1 allo act inactive, MrgX1 antag inactive, RGS4 block inactive, RGS4 act inactive and MrgX1 agonist inactive.
For C=CCOc1cccc(C2/C(=C(/O)c3ccc(Cl)cc3)C(=O)C(=O)N2CCN2CCOCC2)c1 (stereo not given) the results were MrgX1 allo act inactive, MrgX1 antag -5*, RGS4 block inactive, RGS4 act inactive and MrgX1 agonist inactive.
COc1cccc(/C=C/c2ccc3cccc(O)c3n2)c1OC was read as MrgX1 allo act inactive, MrgX1 antag inactive, RGS4 block inactive, RGS4 act -7.4* and MrgX1 agonist inactive.
Screening COc1ccc(-n2ccnc2)cc1 returned MrgX1 allo act inactive, MrgX1 antag inactive, RGS4 block inactive, RGS4 act inactive and MrgX1 agonist inactive.
COc1cc(/C=C2/N=C(c3ccccc3)OC2=O)c(F)cc1OCc1ccccc1 was read as MrgX1 allo act inactive, MrgX1 antag -4.9*, RGS4 block inactive, RGS4 act inactive and MrgX1 agonist inactive.
Screening O=C(NCCN1C(=O)S/C(=C\c2ccccc2F)C1=O)C1CCN(S(=O)(=O)c2cccs2)CC1 returned MrgX1 allo act inactive, MrgX1 antag -8.9*, RGS4 block inactive, RGS4 act inactive and MrgX1 agonist inactive.
Cc1ccc(S(=O)(=O)c2c(N)n(Cc3ccco3)c3nc4ccccc4nc23)cc1C was read as MrgX1 allo act inactive, MrgX1 antag -4.8*, RGS4 block inactive, RGS4 act inactive and MrgX1 agonist inactive.
O=Cc1nc(-c2ccccc2Cl)n2ccccc12 was read as MrgX1 allo act inactive, MrgX1 antag -6.3*, RGS4 block inactive, RGS4 act inactive and MrgX1 agonist inactive.
For Cc1ccc(/C=c2\sc3n(c2=O)CN(c2ccc(Br)cc2)CN=3)o1 the results were MrgX1 allo act inactive, MrgX1 antag inactive, RGS4 block inactive, RGS4 act inactive and MrgX1 agonist inactive.
COc1ccc(C(C(=O)NC2CCCCC2)N(Cc2ccco2)C(=O)c2ccccn2)c(OC)c1 (stereo not given) was read as MrgX1 allo act inactive, MrgX1 antag inactive, RGS4 block inactive, RGS4 act inactive and MrgX1 agonist inactive.
Screening Cc1ccc(NC(=O)CC(O)(C(F)(F)F)C(F)(F)F)cc1 returned MrgX1 allo act inactive, MrgX1 antag inactive, RGS4 block inactive, RGS4 act inactive and MrgX1 agonist 48*.
Screening COc1ccc(C(=O)N2c3ccccc3C=CC2C#N)cc1 (stereo not given) returned MrgX1 allo act inactive, MrgX1 antag inactive, RGS4 block inactive, RGS4 act -7.4* and MrgX1 agonist inactive.
Screening N#C/C(=C\c1ccc(Cl)cc1)c1nc(-c2ccco2)cs1 returned MrgX1 allo act inactive, MrgX1 antag -6.2*, RGS4 block inactive, RGS4 act inactive and MrgX1 agonist inactive.
`Cc1ccc(NC(=O)CSc2nnc(C)n2CC2CCCO2)cc1` (stereo not given) gave MrgX1 allo act inactive, MrgX1 antag inactive, RGS4 block inactive, RGS4 act inactive and MrgX1 agonist inactive.
Screening Cc1ccc(CSCc2ccc(C(=O)NCCCN3CCOCC3)o2)cc1 returned MrgX1 allo act 6.7*, MrgX1 antag inactive, RGS4 block inactive, RGS4 act inactive and MrgX1 agonist inactive.
For CCOC(=O)c1nc(S(C)(=O)=O)ncc1N1CCOCC1 the results were MrgX1 allo act inactive, MrgX1 antag inactive, RGS4 block inactive, RGS4 act inactive and MrgX1 agonist inactive.
`CCc1nnc(NC(=O)c2cc([N+](=O)[O-])ccc2N2CCOCC2)s1` gave MrgX1 allo act inactive, MrgX1 antag -6.3*, RGS4 block inactive, RGS4 act inactive and MrgX1 agonist inactive.
For O=C(NCCC1CCCCN1S(=O)(=O)c1ccc(Cl)cc1)C(=O)NCc1cccnc1 (stereo not given) the results were MrgX1 allo act inactive, MrgX1 antag inactive, RGS4 block inactive, RGS4 act inactive and MrgX1 agonist inactive.
For c1ccc(-c2oc3ncnc(NCCCn4ccnc4)c3c2-c2ccccc2)cc1 the results were MrgX1 allo act inactive, MrgX1 antag -5.4*, RGS4 block inactive, RGS4 act inactive and MrgX1 agonist inactive.
`CCCCn1nc(NS(=O)(=O)c2cccc3nonc23)c2cc3cccc(C)c3nc21` gave MrgX1 allo act 7.1*, MrgX1 antag inactive, RGS4 block inactive, RGS4 act inactive and MrgX1 agonist inactive.
`Cc1ccc2c(c1)N(C(C)C(=O)NCc1cccs1)C(=O)CO2` (stereo not given) gave MrgX1 allo act inactive, MrgX1 antag inactive, RGS4 block inactive, RGS4 act inactive and MrgX1 agonist inactive.
For CC1(C)CC(=O)C(C=Nc2ccccc2C(=O)O)=C(O)C1 the results were MrgX1 allo act inactive, MrgX1 antag inactive, RGS4 block inactive, RGS4 act inactive and MrgX1 agonist inactive.
Cc1cc(C)c(C)c(OCC(=O)O/N=C(\N)c2ccncc2)c1 was read as MrgX1 allo act 9.8*, MrgX1 antag inactive, RGS4 block inactive, RGS4 act inactive and MrgX1 agonist inactive.
Cc1cc(C)n2nc(C(=O)Nc3nccs3)nc2n1 was read as MrgX1 allo act inactive, MrgX1 antag inactive, RGS4 block inactive, RGS4 act inactive and MrgX1 agonist inactive.
Screening CCCCN(C)S(=O)(=O)c1ccc(C(=O)Nc2nnc(-c3cccs3)o2)cc1 returned MrgX1 allo act inactive, MrgX1 antag inactive, RGS4 block inactive, RGS4 act inactive and MrgX1 agonist 31*.
OC1(Cc2cc(-c3ccccc3)no2)CCN(CCCc2ccccc2)CC1 was read as MrgX1 allo act inactive, MrgX1 antag inactive, RGS4 block inactive, RGS4 act inactive and MrgX1 agonist inactive.
For CCN(CC(=O)NC(C)C)C(=O)C(CCSC)NC(=O)c1ccccc1OC (stereo not given) the results were MrgX1 allo act inactive, MrgX1 antag inactive, RGS4 block inactive, RGS4 act inactive and MrgX1 agonist inactive.
`COc1ccc(C(=O)/C=C/c2ccc(O)cc2)cc1` gave MrgX1 allo act inactive, MrgX1 antag inactive, RGS4 block inactive, RGS4 act inactive and MrgX1 agonist inactive.
For CC(Oc1ccccc1F)C(=O)NNC(=O)CCNC(=O)c1ccccc1Cl (stereo not given) the results were MrgX1 allo act inactive, MrgX1 antag inactive, RGS4 block inactive, RGS4 act inactive and MrgX1 agonist inactive.
